Test results published in ChEMBL document CHEMBL1123472, “Long-acting dihydropyridine calcium antagonists. 1. 2-Alkoxymethyl derivatives incorporating basic substituents” (J Med Chem, 1986).
pIC50: −log10 of the molar value.

How the values were obtained:
[1] = In vitro calcium antagonist activity was assessed against calcium induced constriction of potassium-depolarized rat aorta; format: functional, tissue-based
Summary of the method: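 Spirally cut rat aortic strips, one end fixed and the other on a force transducer, in modified Krebs-Henseleit with 45 mM K⁺ and no calcium. CaCl2 is added to a final 2 mM Ca²⁺ and the contraction tension is recorded. After draining, refilling and 45 min, the challenge is repeated with the compound in the saline. The concentration giving 50% reduction of the response is recorded.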

Canis familiaris [2] = assay: Percent decrease in coronary vascular resistance in dogs after intravenous dosage of 450 ug/kg compound; format: functional, Canis lupus familiaris
Summary of the method: (§1)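 Given intravenously to instrumented, anesthetized dogs. Coronary blood flow was measured by hydrogen clearance. Coronary vascular resistance was derived as arterial blood pressure divided by coronary flow.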

Canis familiaris [3] = assay: Percent decrease in coronary vascular resistance in dogs after intravenous dosage of 150 ug/kg compound
Canis familiaris [4] = assay: Percent decrease in coronary vascular resistance in dogs after intravenous dosage of 1500 ug/kg compound; format: functional, Canis lupus familiaris; summary of the method: as §1
Cavia porcellus = species on record: Cavia porcellus; assay: Negative inotropy measured as the concentration required to depress contraction in the isolated Langendorff-perfused guinea pig heart by 25%; format: functional
Summary of the method: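 Hearts from male guinea pigs were Langendorff-perfused with Krebs-Henseleit solution at 37 °C. Force and rate of contraction were measured with a force transducer attached to the apex.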

Rattus norvegicus = species on record: Rattus norvegicus; assay: In vitro calcium antagonist activity was assessed against calcium induced constriction of potassium -depolarized rat aorta by 50%
[5] = Compound was tested for the volume of distribution in dogs; format: functional, organism-based
[6] = Compound was tested for the plasma half life in dogs; format: functional

Question: For `CCOC(=O)C1=C(COCCN)NC(C)=C(C(=O)OC)C1c1ccccc1Cl` (stereo in doubt; 17) [AMLODIPINE], which “-Log IC50” value [1] is on record?
Answer: 8.1

Question: And the Decrease (Canis familiaris [2])?
Answer: 69.5%

Question: What about the Decrease (Canis familiaris [3]) of the same compound?
Answer: 35.4%

Question: And the Decrease (Canis familiaris [4])?
Answer: 76.9%

Question: For `CCOC(=O)C1=C(COCCN)NC(C)=C(C(=O)OC)C1c1ccccc1Cl` (stereo in doubt; 18) [AMLODIPINE], which “-Log IC50” value [1] is on record?
Answer: 8.7

Question: Which results are given for `CCO/C(O)=C1\C(COCCN)=NC(C)=C(C(=O)OC)C1c1cccc(Cl)c1Cl` (stereo not given)?
Answer: -Log IC50 [1]: 7.9; -Log IC25 (Cavia porcellus): 6.6

Question: What does the source list for `CCO/C(O)=C1\C(COCCN2CCN(Cc3ccc(Cl)cc3)CC2)=NC(C)=C(C(=O)OC)C1c1ccccc1Cl` (stereo not given)?
Answer: -Log IC50 [1]: 8; -Log IC25 (Cavia porcellus): 7.4

Question: Which “-Log IC50” value [1] does the source give for `CCO/C(O)=C1\C(COCCN2CCN(C(C)C)CC2)=NC(C)=C(C(=O)OC)C1c1ccccc1Cl` (stereo not given) here?
Answer: 8.2

Question: What about the “-Log IC25” value (Cavia porcellus) of the same compound?
Answer: 8

Question: Which “-Log IC50” value [1] does the source give for `CCO/C(O)=C1\C(COCCNC)=NC(C)=C(C(=O)OC)C1c1ccccc1C` (stereo not given) here?
Answer: 7.2

Question: And the “-Log IC25” value (Cavia porcellus)?
Answer: 7.2

Question: With `CCO/C(O)=C1\C(COCCN2CCNCC2)=NC(C)=C(C(=O)OC)C1c1ccccc1Cl` (stereo not given) as the compound, how does the “-Log IC50” value [1] read?
Answer: 6.8

Question: What about the “-Log IC25” value (Cavia porcellus) of the same compound?
Answer: 7.4

Question: With `CCO/C(O)=C1\C(COCCN2CCN(CCN(CC)CC)CC2)=NC(C)=C(C(=O)OC)C1c1ccccc1Cl` (stereo not given) as the compound, how does the “-Log IC50” value [1] read?
Answer: 6

Question: What about the “-Log IC25” value (Cavia porcellus) of the same compound?
Answer: 7.1

Question: Which “-Log IC50” value [1] does the source give for `CCO/C(O)=C1\C(COCCN(C)C)=NC(C)=C(C(=O)OC)C1c1cccc2ccccc12` (stereo not given) here?
Answer: 7.1

Question: What about the “-Log IC25” value (Cavia porcellus) of the same compound?
Answer: 7.7

Question: For `CCO/C(O)=C1\C(COCCN(C)C)=NC(C)=C(C(=O)OC)C1c1ccccc1Cl` (stereo not given), which “-Log IC50” value [1] is on record?
Answer: 8.1

Question: What about the Decrease (Canis familiaris [2]) of the same compound?
Answer: 68.9%

Question: And the Decrease (Canis familiaris [3])?
Answer: 64.8%

Question: And the “-Log IC25” value (Cavia porcellus)?
Answer: 7.5

Question: And the Decrease (Canis familiaris [4])?
Answer: 74.7%

Question: Which results are given for `COC(=O)C1=C(C)NC(C)=C(C(=O)OC)C1c1ccccc1[N+](=O)[O-]` [NIFEDIPINE]?
Answer: pIC50 (Rattus norvegicus): 8.40; -Log IC25 (Cavia porcellus): 7.5

Question: Which “-Log IC50” value [1] does the source give for `CCOC(=O)C1=C(COCCN)NC(C)=C(C(=O)OC)C1c1ccccc1Cl` (stereo in doubt; 19) [AMLODIPINE] here?
Answer: 5.8

Question: For `CCO/C(O)=C1\C(COCCN2CCN(c3ccc(F)cc3)CC2)=NC(C)=C(C(=O)OC)C1c1ccccc1Cl` (stereo not given), which “-Log IC50” value [1] is on record?
Answer: 7.9

Question: What about the “-Log IC25” value (Cavia porcellus) of the same compound?
Answer: 7.3

Question: Which results are given for `CCO/C(O)=C1\C(COCCN)=NC(C)=C(C(=O)OC)C1c1ccc(Cl)cc1` (stereo not given)?
Answer: -Log IC50 [1]: 6; -Log IC25 (Cavia porcellus): 6

Question: Which “-Log IC50” value [1] does the source give for `CCO/C(O)=C1\C(COCCCN2CCN(C)CC2)=NC(C)=C(C(=O)OC)C1c1ccccc1Cl` (stereo not given) here?
Answer: 8.4

Question: What about the “-Log IC25” value (Cavia porcellus) of the same compound?
Answer: 8.2

Question: Which results are given for `COC(=O)C1=C(C)NC(C)=C(C(=O)OCCN(C)Cc2ccccc2)C1c1cccc([N+](=O)[O-])c1` (stereo not given)?
Answer: Vd [5]: 3.5 L/kg; Plasma half life [6]: 17 h

Question: Which results are given for `CCO/C(O)=C1\C(COCCN(C)C)=NC(C)=C(C(=O)OC)C1c1cccc([N+](=O)[O-])c1` (stereo not given)?
Answer: -Log IC50 [1]: 8; -Log IC25 (Cavia porcellus): 7.1

Question: For `CCO/C(O)=C1\C(COCCN2CCCC2)=NC(C)=C(C(=O)OC)C1c1ccccc1Cl` (stereo not given), which “-Log IC50” value [1] is on record?
Answer: 7.9

Question: And the “-Log IC25” value (Cavia porcellus)?
Answer: 7.7

Question: With `CCO/C(O)=C1\C(COCCN(C)C)=NC(C)=C(C(=O)OC)C1c1ccncc1` (stereo not given) as the compound, how does the “-Log IC50” value [1] read?
Answer: 6.1

Question: What about the “-Log IC25” value (Cavia porcellus) of the same compound?
Answer: 6

Question: For `CCO/C(O)=C1\C(COCCN)=NC(C)=C(C(=O)OC)C1c1cccc(C(F)(F)F)c1Cl` (stereo not given), which “-Log IC50” value [1] is on record?
Answer: 8.5

Question: What about the Decrease (Canis familiaris [2]) of the same compound?
Answer: 75.7%

Question: And the Decrease (Canis familiaris [3])?
Answer: 52.6%

Question: And the “-Log IC25” value (Cavia porcellus)?
Answer: 7.3

Question: What about the Decrease (Canis familiaris [4]) of the same compound?
Answer: 81.7%

Question: With `CCO/C(O)=C1\C(COCCN(C)C)=NC(C)=C(C(=O)OC)C1c1cccs1` (stereo not given) as the compound, how does the “-Log IC50” value [1] read?
Answer: 6.9

Question: And the “-Log IC25” value (Cavia porcellus)?
Answer: 6.6

Question: What does the source list for `CCO/C(O)=C1\C(COCCN2CCC(N(C)C)CC2)=NC(C)=C(C(=O)OC)C1c1ccccc1Cl` (stereo not given)?
Answer: -Log IC50 [1]: 6.4; -Log IC25 (Cavia porcellus): 7.1

Question: Which results are given for `CCO/C(O)=C1\C(COCCN(C)C)=NC(C)=C(C(=O)OC)C1c1ccccc1C(F)(F)F` (stereo not given)?
Answer: -Log IC50 [1]: 7.4; -Log IC25 (Cavia porcellus): 7.6

Question: With `CCO/C(O)=C1\C(COCCN(C)Cc2ccccc2)=NC(C)=C(C(=O)OC)C1c1ccccc1Cl` (stereo not given) as the compound, how does the “-Log IC50” value [1] read?
Answer: 7.4

Question: And the “-Log IC25” value (Cavia porcellus)?
Answer: 7.3

Question: For `CCO/C(O)=C1\C(COCCN)=NC(C)=C(C(=O)OC)C1c1ccccc1F` (stereo not given), which “-Log IC50” value [1] is on record?
Answer: 7.8

Question: What about the “-Log IC25” value (Cavia porcellus) of the same compound?
Answer: 6.6

Question: For `CCO/C(O)=C1\C(COCCNC)=NC(C)=C(C(=O)OC)C1c1c(F)cccc1Cl` (stereo not given), which “-Log IC50” value [1] is on record?
Answer: 7.9

Question: And the “-Log IC25” value (Cavia porcellus)?
Answer: 7.6

Question: Which results are given for `CCO/C(O)=C1\C(COCCN2CCN(C)CC2)=NC(C)=C(C(=O)OC)C1c1ccccc1Cl` (stereo not given)?
Answer: -Log IC50 [1]: 8; -Log IC25 (Cavia porcellus): 7.9

Question: What does the source list for `CCO/C(O)=C1\C(COCCNC)=NC(C)=C(C(=O)OC)C1c1ccccc1Cl` (stereo not given)?
Answer: -Log IC50 [1]: 8.5; Decrease (Canis familiaris [2]): 73.8%; Decrease (Canis familiaris [3]): 46.2%; -Log IC25 (Cavia porcellus): 7.5; Decrease (Canis familiaris [4]): 78.6%

Question: Which results are given for `CCO/C(O)=C1\C(COCCN2CCOCC2)=NC(C)=C(C(=O)OC)C1c1ccccc1Cl` (stereo not given)?
Answer: -Log IC50 [1]: 7.8; -Log IC25 (Cavia porcellus): 7.5

Question: For `CCO/C(O)=C1\C(COCCN)=NC(C)=C(C(=O)OC)C1c1cccc(Cl)c1` (stereo not given), which “-Log IC50” value [1] is on record?
Answer: 7.9

Question: What about the “-Log IC25” value (Cavia porcellus) of the same compound?
Answer: 6.6

Question: Which results are given for `CCO/C(O)=C1\C(COCCNC)=NC(C)=C(C(=O)OC)C1c1ccccc1OC` (stereo not given)?
Answer: -Log IC50 [1]: 7.2; -Log IC25 (Cavia porcellus): 7.1

Question: With `CCO/C(O)=C1\C(COCCCN(C)C)=NC(C)=C(C(=O)OC)C1c1ccccc1Cl` (stereo not given) as the compound, how does the “-Log IC50” value [1] read?
Answer: 8.6

Question: And the “-Log IC25” value (Cavia porcellus)?
Answer: 8.6

Question: With `CCO/C(O)=C1\C(COCCN)=NC(C)=C(C(=O)OC)C1c1ccccc1` (stereo not given) as the compound, how does the “-Log IC50” value [1] read?
Answer: 6.8

Question: What about the “-Log IC25” value (Cavia porcellus) of the same compound?
Answer: 6.2
